Source: ChEMBL document CHEMBL4190282, “The Conjugated Double Bond of Coniferyl Aldehyde Is Essential for Heat Shock Factor 1 Mediated Cytotoprotection” (J Nat Prod, 2017)
Calls of active or inactive are those of the source. The calls are words filed in the database; no cut-off is given here.

Columns and labels:
L132 = test: Cytoprotective activity against paclitaxel-induced caspase3 cleavage in human L-132 cells at 3 uM pretreated for 1 hr followed by paclitaxel addition measured after 24 hrs by immunoblotting analysis; type: functional, cell-based
Method in brief: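 Human embryonic lung L132 cells in RPMI with 10% FBS. 1 h pretreatment at 3 μM, then 0.5 μM paclitaxel or 20 μM cisplatin for 24 h, or 10 Gy 137Cs γ-rays (3.81 Gy/min) for 48 h. Cleaved PARP and caspase-3 immunoblotted (ECL); bands normalized to loading control, fold-change vs negative control, ≥3 independent experiments.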

[1] = target: T1, Heat shock factor protein 1 (Homo sapiens) (UniProt Q00613); test: Activation of HSF1 in human L132 cells assessed as increase in HSP70 mRNA expression at 3 uM after 12 hrs by RT-PCR analysis; type: cell-based
T1 sequence (whole entry): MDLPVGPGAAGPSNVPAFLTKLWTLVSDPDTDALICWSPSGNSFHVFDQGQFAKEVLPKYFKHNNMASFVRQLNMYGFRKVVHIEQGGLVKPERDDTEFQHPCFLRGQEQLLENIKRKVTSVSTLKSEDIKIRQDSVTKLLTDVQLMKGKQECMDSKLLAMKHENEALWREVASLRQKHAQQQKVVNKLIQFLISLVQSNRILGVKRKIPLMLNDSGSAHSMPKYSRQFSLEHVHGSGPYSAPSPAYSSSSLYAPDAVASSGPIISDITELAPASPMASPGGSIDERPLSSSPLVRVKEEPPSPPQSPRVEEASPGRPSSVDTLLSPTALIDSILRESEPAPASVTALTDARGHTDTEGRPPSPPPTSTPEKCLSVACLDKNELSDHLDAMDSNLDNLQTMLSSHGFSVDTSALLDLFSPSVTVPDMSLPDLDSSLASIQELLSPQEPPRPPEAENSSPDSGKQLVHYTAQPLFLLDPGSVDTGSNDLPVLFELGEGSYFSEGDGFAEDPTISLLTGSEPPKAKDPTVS
Method in brief: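 L132 human lung fibroblasts treated 12 h at 3 μM; hsp27 and hsp70 mRNA measured by RT-PCR under the same conditions as immunoblotting. Celastrol 1 μM positive control.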

[2] = target: T1, Heat shock factor protein 1 (Homo sapiens); test: Activation of HSF1 in human L132 cells assessed as increase in HSP70 protein levels at 3 uM after 12 hrs by immunoblotting analysis; type: cell-based
Method in brief: (§1)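 L132 cells treated at 3 μM for 12 h, or at various doses for 12 h, or at 3 μM over a time course. Lysates resolved by SDS-PAGE, blotted to nitrocellulose, milk-blocked, primary antibodies 18 h at 4 °C, ECL detection. HSP27, HSP70 and Ser326-phospho-HSF1 bands normalized to loading control; ≥3 independent experiments; celastrol 1 μM positive control.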

MEF = test: Cytoprotective activity against cisplatin-induced caspase3 cleavage in HSF1 deficient MEF at 3 uM pretreated for 1 hr followed by cisplatin addition measured after 24 hrs by immunoblotting analysis; type: functional, cell-based; conditions: Mus musculus
Method in brief: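 HSF1+/+ or HSF1−/− MEFs in DMEM with heat-inactivated 10% FBS, nonessential amino acids, glutamine, HEPES, 37 °C, 5% CO2. 1 h pretreatment at 3 μM, then 0.5 μM paclitaxel or 20 μM cisplatin for 24 h, or 10 Gy 137Cs γ-rays (3.81 Gy/min) for 48 h. Cleaved PARP and caspase-3 immunoblotted; bands normalized to loading control, fold-change vs negative control, ≥3 independent experiments.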

[3] = target: T1, Heat shock factor protein 1 (Homo sapiens); test: Activation of HSF1 in human L132 cells assessed as increase in HSP27 protein levels at 3 uM by immunoblotting analysis; type: cell-based; conditions: TDE = time-dependent effect; method in brief: as §1
[4] = target: T1, Heat shock factor protein 1 (Homo sapiens); test: Activation of HSF1 in human L132 cells assessed as increase in HSP27 protein levels after 12 hrs by immunoblotting analysis; type: cell-based; method in brief: as §1

Row | Activity [1] | Activity [2] | Activity [3] | Activity [4] | SMILES | Activity (L132) | Activity (MEF)
1 | Active | Active | Tde |  | COc1cc(/C=C/CO)ccc1O [CONIFERYL ALCOHOL] | Active | inactive
2 | Active | Active |  | Dose-dependent effect | COc1cc(/C=C/C=O)ccc1O [CONIFERYL ALDEHYDE] | Active | inactive
